# Source: ChEMBL document CHEMBL5724801, “EUbOPEN Chemogenomics Library - Multiplex” (2024)
# “And” between values parts separate entries of the source, which are not always exact repeats. Equal values may be shown once.
# Experiments:
# Format in all cases: toxicity, cell-based
# [1] = tested on: Fibroblast; experiment: Multiplex assay against human fibroblast
# Procedure, shortened: (§1)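 With compound added, live cells were imaged on a CQ1 microscope at 37°C and 5% CO2; staining with Hoechst33342, BioTracker Green Microtubule Cytoskeleton Dye, MitoTracker Red and Annexin V Alexa Fluor 680 had been done at seeding. The CellPathfinder machine-learning gating scheme split cells into Hoechst high-intensity objects or normal cells, normal cells into healthy, pyknosed or fragmented nuclei, and pyknosed cells into mitotic or apoptotic. The tubulin, mitochondrial-mass and membrane-permeability phenotypes are per cents of healthy-nucleus cells.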
# [2] = tested on: U2OS; experiment: Multiplex assay against U2OS; conditions: human; procedure, shortened: as §1
# [3] = tested on: HEK-293T; experiment: Multiplex assay against HEK293T; conditions: human; procedure, shortened: as §1
# [4] = 12 h, 1 µM, compound concentration 1 uM
# [5] = 12 h, 10 µM, compound concentration 10 uM
# [6] = 24 h, 1 µM, compound concentration 1 uM
# [7] = 24 h, 10 µM, compound concentration 10 uM
# [8] = 48 h, 1 µM, compound concentration 1 uM
# [9] = 48 h, 10 µM, compound concentration 10 uM
structure (smiles),measurement,setting,value
CN(C)Cc1cccc(NC(=C2C(=O)Nc3cc(C(=O)N(C)C)ccc32)c2ccccc2)c1,Population Fragmented Nuclei (%),[1]; [4],12.28% and 5.26%
same,Population Healthy Nuclei (%),[1]; [4],63.16% and 78.47%
same,Population Hoechst High Intensity Objects (%),[1]; [4],0%
same,Population Membrane Permeable-Phenotype (%),[1]; [4],4.17% and 9.15%
same,Population Mitochondria Different-Phenotype (%),[1]; [4],12.5% and 7.93%
same,Population Mitotic Cells (%),[1]; [4],91.07% and 67.65%
same,Population Normal (%),[1]; [4],100%
same,Population Pyknosed Nuclei (%),[1]; [4],24.56% and 16.27%
same,Population Tubulin-Different-Phenotype (%),[1]; [4],20.14% and 25%
same,Total Cell Count,[1]; [4],228 and 209
same,Population Apoptotic (%),[1]; [5],15.09% and 31.43%
same,Population Fragmented Nuclei (%),[1]; [5],12.72% and 8.65%
same,Population Healthy Nuclei (%),[1]; [5],64.04% and 80.13%
same,Population Hoechst High Intensity Objects (%),[1]; [5],0%
same,Population Membrane Permeable-Phenotype (%),[1]; [5],8.22% and 6.4%
same,Population Mitochondria Different-Phenotype (%),[1]; [5],23.97% and 16.8%
same,Population Mitotic Cells (%),[1]; [5],84.91% and 68.57%
same,Population Normal (%),[1]; [5],100%
same,Population Pyknosed Nuclei (%),[1]; [5],23.25% and 11.22%
same,Population Tubulin-Different-Phenotype (%),[1]; [5],54.79% and 75.6%
same,Total Cell Count,[1]; [5],228 and 312
same,Population Fragmented Nuclei (%),[1]; [6],10.42% and 4.72%
same,Population Healthy Nuclei (%),[1]; [6],77.5% and 83.96%
same,Population Hoechst High Intensity Objects (%),[1]; [6],0%
same,Population Membrane Permeable-Phenotype (%),[1]; [6],1.08% and 2.81%
same,Population Mitochondria Different-Phenotype (%),[1]; [6],4.84% and 10.11%
same,Population Mitotic Cells (%),[1]; [6],93.1% and 75%
same,Population Normal (%),[1]; [6],100%
same,Population Pyknosed Nuclei (%),[1]; [6],12.08% and 11.32%
same,Population Tubulin-Different-Phenotype (%),[1]; [6],11.29% and 23.03%
same,Total Cell Count,[1]; [6],240 and 212
same,Population Apoptotic (%),[1]; [7],13.33% and 25%
same,Population Healthy Nuclei (%),[1]; [7],66.94% and 85.67%
same,Population Hoechst High Intensity Objects (%),[1]; [7],0%
same,Population Membrane Permeable-Phenotype (%),[1]; [7],8.43% and 2.18%
same,Population Mitochondria Different-Phenotype (%),[1]; [7],24.7% and 21.82%
same,Population Mitotic Cells (%),[1]; [7],86.67% and 75%
same,Population Normal (%),[1]; [7],100%
same,Population Pyknosed Nuclei (%),[1]; [7],18.15% and 9.97%
same,Population Tubulin-Different-Phenotype (%),[1]; [7],63.25% and 79.64%
same,Total Cell Count,[1]; [7],248 and 321
same,Population Apoptotic (%),[1]; [8],26.67% and 31.25%
same,Population Fragmented Nuclei (%),[1]; [8],11.31% and 7.86%
same,Population Healthy Nuclei (%),[1]; [8],83.21% and 85.15%
same,Population Hoechst High Intensity Objects (%),[1]; [8],0%
same,Population Membrane Permeable-Phenotype (%),[1]; [8],0.88% and 7.18%
same,Population Mitotic Cells (%),[1]; [8],73.33% and 68.75%
same,Population Normal (%),[1]; [8],100%
same,Population Pyknosed Nuclei (%),[1]; [8],5.47% and 6.99%
same,Population Tubulin-Different-Phenotype (%),[1]; [8],7.46% and 16.92%
same,Total Cell Count,[1]; [8],274 and 229
same,Population Apoptotic (%),[1]; [9],33.33% and 64.71%
same,Population Fragmented Nuclei (%),[1]; [9],14.48% and 6.69%
same,Population Healthy Nuclei (%),[1]; [9],77.44% and 87.9%
same,Population Hoechst High Intensity Objects (%),[1]; [9],0%
same,Population Membrane Permeable-Phenotype (%),[1]; [9],1.3% and 2.9%
same,Population Mitochondria Different-Phenotype (%),[1]; [9],11.3% and 9.42%
same,Population Mitotic Cells (%),[1]; [9],66.67% and 35.29%
same,Population Normal (%),[1]; [9],100%
same,Population Pyknosed Nuclei (%),[1]; [9],8.08% and 5.41%
same,Population Tubulin-Different-Phenotype (%),[1]; [9],43.48% and 85.14%
same,Total Cell Count,[1]; [9],297 and 314
same,Population Apoptotic (%),[2]; [4],28.26% and 30.43%
same,Population Fragmented Nuclei (%),[2]; [4],2.06% and 3.41%
same,Population Healthy Nuclei (%),[2]; [4],87.39% and 83.52%
same,Population Hoechst High Intensity Objects (%),[2]; [4],0%
same,Population Membrane Permeable-Phenotype (%),[2]; [4],0.52% and 6.8%
same,Population Mitochondria Different-Phenotype (%),[2]; [4],0% and 12.24%
same,Population Mitotic Cells (%),[2]; [4],71.74% and 69.57%
same,Population Normal (%),[2]; [4],100%
same,Population Pyknosed Nuclei (%),[2]; [4],10.55% and 13.07%
same,Population Tubulin-Different-Phenotype (%),[2]; [4],2.1% and 0.68%
same,Total Cell Count,[2]; [4],436 and 176
same,Population Apoptotic (%),[2]; [5],55.32% and 60.53%
same,Population Fragmented Nuclei (%),[2]; [5],3.8% and 4.6%
same,Population Healthy Nuclei (%),[2]; [5],81.33% and 73.56%
same,Population Hoechst High Intensity Objects (%),[2]; [5],0%
same,Population Membrane Permeable-Phenotype (%),[2]; [5],17.12% and 38.28%
same,Population Mitotic Cells (%),[2]; [5],44.68% and 39.47%
same,Population Normal (%),[2]; [5],100%
same,Population Pyknosed Nuclei (%),[2]; [5],14.87% and 21.84%
same,Population Tubulin-Different-Phenotype (%),[2]; [5],58.37% and 42.19%
same,Total Cell Count,[2]; [5],316 and 174
same,Population Apoptotic (%),[2]; [6],51.56% and 40%
same,Population Fragmented Nuclei (%),[2]; [6],1.88% and 1.95%
same,Population Healthy Nuclei (%),[2]; [6],87.2% and 85.85%
same,Population Hoechst High Intensity Objects (%),[2]; [6],0.17% and 0%
same,Population Membrane Permeable-Phenotype (%),[2]; [6],1.76% and 3.98%
same,Population Mitotic Cells (%),[2]; [6],48.44% and 60%
same,Population Normal (%),[2]; [6],99.83% and 100%
same,Population Pyknosed Nuclei (%),[2]; [6],10.92% and 12.2%
same,Population Tubulin-Different-Phenotype (%),[2]; [6],1.96% and 2.27%
same,Total Cell Count,[2]; [6],587 and 205
same,Population Apoptotic (%),[2]; [7],70.87% and 69.84%
same,Population Fragmented Nuclei (%),[2]; [7],5.07% and 6.21%
same,Population Healthy Nuclei (%),[2]; [7],65.92% and 58.19%
same,Population Hoechst High Intensity Objects (%),[2]; [7],0.28% and 0%
same,Population Membrane Permeable-Phenotype (%),[2]; [7],18.8% and 30.1%
same,Population Mitotic Cells (%),[2]; [7],29.13% and 30.16%
same,Population Normal (%),[2]; [7],99.72% and 100%
same,Population Pyknosed Nuclei (%),[2]; [7],29.01% and 35.59%
same,Population Tubulin-Different-Phenotype (%),[2]; [7],47.86% and 58.25%
same,Total Cell Count,[2]; [7],356 and 177
same,Population Apoptotic (%),[2]; [8],54.74% and 41.51%
same,Population Fragmented Nuclei (%),[2]; [8],2.6% and 1.21%
same,Population Healthy Nuclei (%),[2]; [8],87.9% and 82.73%
same,Population Hoechst High Intensity Objects (%),[2]; [8],0%
same,Population Membrane Permeable-Phenotype (%),[2]; [8],1.02% and 2.56%
same,Population Mitochondria Different-Phenotype (%),[2]; [8],0% and 5.13%
same,Population Mitotic Cells (%),[2]; [8],45.26% and 58.49%
same,Population Normal (%),[2]; [8],100%
same,Population Pyknosed Nuclei (%),[2]; [8],9.5% and 16.06%
same,Population Tubulin-Different-Phenotype (%),[2]; [8],0.57% and 2.56%
same,Population Apoptotic (%),[2]; [9],82.42% and 88.41%
same,Population Fragmented Nuclei (%),[2]; [9],3.22% and 2.72%
same,Population Healthy Nuclei (%),[2]; [9],72.39% and 59.78%
same,Population Hoechst High Intensity Objects (%),[2]; [9],0%
same,Population Mitochondria Different-Phenotype (%),[2]; [9],14.07% and 38.18%
same,Population Mitotic Cells (%),[2]; [9],17.58% and 11.59%
same,Population Normal (%),[2]; [9],100%
same,Population Pyknosed Nuclei (%),[2]; [9],24.4% and 37.5%
same,Population Tubulin-Different-Phenotype (%),[2]; [9],61.85% and 69.09%
same,Total Cell Count,[2]; [9],373 and 184
same,Population Apoptotic (%),[3]; [4],14.71% and 13.93%
same,Population Hoechst High Intensity Objects (%),[3]; [4],0%
same,Population Membrane Permeable-Phenotype (%),[3]; [4],2.97% and 0%
same,Population Mitochondria Different-Phenotype (%),[3]; [4],27.72% and 21.05%
same,Population Mitotic Cells (%),[3]; [4],85.29% and 86.07%
same,Population Normal (%),[3]; [4],100%
same,Population Pyknosed Nuclei (%),[3]; [4],32.08% and 85.31%
same,Total Cell Count,[3]; [4],424 and 143
same,Population Apoptotic (%),[3]; [5],28.57% and 37.07%
same,Population Fragmented Nuclei (%),[3]; [5],3.59% and 6.21%
same,Population Hoechst High Intensity Objects (%),[3]; [5],0.65% and 0%
same,Population Membrane Permeable-Phenotype (%),[3]; [5],0.65% and 0%
same,Population Mitochondria Different-Phenotype (%),[3]; [5],22.58% and 0%
same,Population Mitotic Cells (%),[3]; [5],71.43% and 62.93%
same,Population Normal (%),[3]; [5],99.35% and 100%
same,Population Pyknosed Nuclei (%),[3]; [5],45.75% and 80%
same,Population Tubulin-Different-Phenotype (%),[3]; [5],30.97% and 70%
same,Total Cell Count,[3]; [5],308 and 145
same,Population Apoptotic (%),[3]; [6],14.29% and 19.69%
same,Population Healthy Nuclei (%),[3]; [6],68.64% and 31.44%
same,Population Hoechst High Intensity Objects (%),[3]; [6],0% and 1.52%
same,Population Membrane Permeable-Phenotype (%),[3]; [6],1.78% and 1.64%
same,Population Mitochondria Different-Phenotype (%),[3]; [6],11.17% and 11.48%
same,Population Mitotic Cells (%),[3]; [6],85.71% and 80.31%
same,Population Normal (%),[3]; [6],100% and 98.48%
same,Population Tubulin-Different-Phenotype (%),[3]; [6],15.48% and 9.84%
same,Total Cell Count,[3]; [6],574 and 197
same,Population Apoptotic (%),[3]; [7],47.22% and 65.45%
same,Population Fragmented Nuclei (%),[3]; [7],1.9% and 4%
same,Population Hoechst High Intensity Objects (%),[3]; [7],0%
same,Population Membrane Permeable-Phenotype (%),[3]; [7],1.58% and 2.94%
same,Population Mitochondria Different-Phenotype (%),[3]; [7],28.85% and 52.94%
same,Population Mitotic Cells (%),[3]; [7],52.78% and 34.55%
same,Population Normal (%),[3]; [7],100%
same,Population Pyknosed Nuclei (%),[3]; [7],29.35% and 73.33%
same,Population Tubulin-Different-Phenotype (%),[3]; [7],57.71% and 41.18%
same,Total Cell Count,[3]; [7],368 and 150
same,Population Fragmented Nuclei (%),[3]; [8],9.11% and 4.39%
same,Population Healthy Nuclei (%),[3]; [8],81.42% and 58.77%
same,Population Hoechst High Intensity Objects (%),[3]; [8],0.09% and 1.3%
same,Population Membrane Permeable-Phenotype (%),[3]; [8],9.75% and 2.24%
same,Population Mitochondria Different-Phenotype (%),[3]; [8],13.07% and 33.58%
same,Population Mitotic Cells (%),[3]; [8],98.1% and 79.76%
same,Population Normal (%),[3]; [8],99.91% and 98.7%
same,Population Apoptotic (%),[3]; [9],35.58% and 37.33%
same,Population Fragmented Nuclei (%),[3]; [9],1.61% and 2.67%
same,Population Healthy Nuclei (%),[3]; [9],79.82% and 47.33%
same,Population Hoechst High Intensity Objects (%),[3]; [9],0%
same,Population Membrane Permeable-Phenotype (%),[3]; [9],2.91% and 2.82%
same,Population Mitochondria Different-Phenotype (%),[3]; [9],76.06% and 67.61%
same,Population Mitotic Cells (%),[3]; [9],64.42% and 62.67%
same,Population Normal (%),[3]; [9],100%
same,Population Pyknosed Nuclei (%),[3]; [9],18.57% and 50%
